Each structure is given as a SMILES string.

This note sets out measurements from ChEMBL document CHEMBL1123578, “Stereochemical studies on the cytochrome P-450 catalyzed oxidation of (S)-nicotine to the (S)-nicotine delta 1'(5')-iminium species” (J Med Chem, 1987).

Assay type in all cases: functional
Holding throughout (conditions): Microsome

For assay [1], the species on record is Homo sapiens. As to the kind of experiment: Percent Deuterium retention was measured for the corresponding alpha-cyano amine in the human liver microsomes and value from experiment I are reported. In outline: (§1)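 Human liver microsomes from three separate sources (homogenized in 4 mL KCl/g liver), 3 mg protein/mL. E or Z (S)-nicotine-5'-d1 (0.5 mM) was incubated 30 min at 37 °C in 0.2 M K phosphate pH 7.4 with 1.5 mM MgCl2, 1.0 mM NaCN and 1 mg/mL NADPH. The 5'-cyano adducts were ether-extracted and measured by GC-EIMS SIM (m/z 109-111) with isotope and contaminant corrections.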

The species entered for assay [2] is Homo sapiens. In words: Percent Deuterium retention was measured for the corresponding alpha-cyano amine in the human liver microsomes and value from experiment II are reported. An outline of the steps:
as §1
(Microsomes from liver hold many membrane-bound enzymes, among them those of drug oxidation.)

The species named for assay [3] is Homo sapiens. In words: Percent Deuterium retention was measured for the corresponding alpha-cyano amine in the human liver microsomes and value from experiment III are reported. An outline of the steps: as §1
The species entered for assay [4] is Oryctolagus cuniculus. In words: Percent Deuterium retention was measured for the corresponding alpha-cyano amine in the Dutch rabbit liver microsomes and value from experiment I are reported. In outline: (§2)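 Liver microsomes from male Dutch rabbits (homogenized in 2 mL KCl/g liver), 3 mg protein/mL. The E or Z (S)-nicotine-5'-d1 (0.5 mM) was incubated in 0.2 M K phosphate pH 7.4 with 1.5 mM MgCl2, 1.0 mM NaCN and 1 mg/mL NADPH for 30 min at 37 °C.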

Assay [5] is filed under the species Oryctolagus cuniculus. As to the kind of experiment: Percent Deuterium retention was measured for the corresponding alpha-cyano amine in the Dutch rabbit liver microsomes and value from experiment II are reported. An outline of the steps:
as §2

The species named for assay [6] is Oryctolagus cuniculus. In words: Percent Deuterium retention was measured for the corresponding alpha-cyano amine in the Dutch rabbit liver microsomes and value from experiment IV are reported. An outline of the steps: as §2
Assay [7] is filed under the species Oryctolagus cuniculus. In words: Percent Deuterium retention was measured for the corresponding alpha-cyano amine in the Dutch rabbit liver microsomes and value from experiment V are reported. An outline of the steps:
as §2

Assay [8] is filed under the species Oryctolagus cuniculus. As to the kind of experiment: Percent Deuterium retention was measured for the corresponding alpha-cyano amine in the Dutch rabbit liver microsomes and value from experiment VI are reported. An outline of the steps: as §2
For assay [9], the species on record is Oryctolagus cuniculus. As to the kind of experiment: Percent Deuterium retention was measured for the corresponding alpha-cyano amine in the Dutch rabbit liver microsomes and value from experiment III are reported. In outline: as §2
Assay [10] is filed under the species Homo sapiens. In words: Percent Deuterium retention was measured for the corresponding alpha-cyano amine in the human liver microsomes and value from experiment III are reported. An outline of the steps:
as §1

Assay [11] is filed under the species Oryctolagus cuniculus. In words: Percent Deuterium retention was measured for the corresponding alpha-cyano amine in the Dutch rabbit liver microsomes and value from experimentI V are reported. An outline of the steps: as §2

For `CN1[C@@H](C#N)CC[C@H]1c1cccnc1`, the Deuterium retention in the assay listed under Homo sapiens [1] is 92%; in the assay filed under Homo sapiens [2], 84%; in the assay filed under Homo sapiens [3], 91%; in the assay listed under Oryctolagus cuniculus [4], 87%; in the assay filed under Oryctolagus cuniculus [5], 81%; in the assay filed under Oryctolagus cuniculus [6], 79%. Also, the results for the Deuterium retention in the assay listed under Oryctolagus cuniculus [7], in the assay filed under Oryctolagus cuniculus [8] and in the assay filed under Oryctolagus cuniculus [9] were 77%, 88% and 89%, respectively.
In the case of `CN1[C@H](C#N)CC[C@H]1c1cccnc1`, the Deuterium retention in the assay filed under Homo sapiens [1] worked out at 3%; in the assay listed under Homo sapiens [2] it was 24%; in the assay filed under Homo sapiens [10] it was 3%; in the assay listed under Oryctolagus cuniculus [4] it was 34%; in the assay listed under Oryctolagus cuniculus [5], 22%; in the assay filed under Oryctolagus cuniculus [7], 27%. For the same molecule, the Deuterium retention in the assay filed under Oryctolagus cuniculus [8] was determined as 16%; in the assay listed under Oryctolagus cuniculus [11], 28%; in the assay filed under Oryctolagus cuniculus [9], 30%.
